Data reported in PubChem BioAssay AID2363 (The Scripps Research Institute Molecular Screening Center, 2010).

Target: Protein phosphatase methylesterase 1 (Homo sapiens) (UniProt Q9Y570)
Assay: in situ PME-1 block, PP2A methylation – HeLa cells, demethylated PP2A western blot, orthogonal assay for PME-1 inhibitor project, late-stage follow-up (AID 2363)
Conditions: demethylated PP2A western blot chemiluminescence, stronger effect = higher value
How it was run: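 System: HeLa cells in culture with endogenous PME-1; Reagent: cellular PP2A as the PME-1 demethylation substrate; Compound dosing: 5 and 20 µM compound; Times: compound exposure of cells at 37 °C; Signal: SDS-PAGE immunoblot with HRP antibody against demethylated PP2A C-terminus, chemiluminescence; Read-out: % inhibition of PP2A demethylation.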

[1] = PP2A demethylation inhibition, at 20 µM

Sequence of Protein phosphatase methylesterase 1 (Homo sapiens) (Q9Y570 whole entry, looked up): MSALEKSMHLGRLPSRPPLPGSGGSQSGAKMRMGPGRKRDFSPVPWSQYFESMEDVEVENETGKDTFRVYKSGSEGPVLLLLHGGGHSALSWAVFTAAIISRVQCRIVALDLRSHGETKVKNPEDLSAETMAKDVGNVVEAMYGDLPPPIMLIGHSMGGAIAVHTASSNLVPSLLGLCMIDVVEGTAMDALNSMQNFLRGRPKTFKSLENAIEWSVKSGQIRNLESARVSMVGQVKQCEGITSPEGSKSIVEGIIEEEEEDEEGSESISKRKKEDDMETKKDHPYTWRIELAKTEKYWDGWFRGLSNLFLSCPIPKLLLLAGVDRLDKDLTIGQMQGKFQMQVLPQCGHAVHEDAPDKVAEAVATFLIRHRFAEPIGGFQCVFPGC

inhibition [1] [%] | inhibition (at 5 µM) [%] | Structure (SMILES)
98 | 65 | N#C/C(=C\c1cccn1S(=O)(=O)c1cccc([N+](=O)[O-])c1)S(=O)(=O)c1ccc(F)cc1
95 | 60 | N#C/C(=C\c1cccn1S(=O)(=O)c1cccc(C#N)c1)S(=O)(=O)c1ccc(F)cc1
